Reference: ChEMBL document CHEMBL4513216, “Probing the Open Global Health Chemical Diversity Library for Multistage-Active Starting Points for Next-Generation Antimalarials” (ACS Infect Dis, 2020)

Test: Toxicity liver stage against HepG2, at 10uM
Format: cell-based
Design: test concentration 10 uM, cell line HepG2-A16-CD81EGFP
Details: human, HepG2-A16-CD81EGFP cells; read-out: INHIBITION
Procedure, shortened: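 Uninfected HepG2-A16-CD81EGFP cells, 3 × 10^3 per well, 1536-well, plated on prespotted compound at 10 μM final, parasite-free screening media added to match infected plates; puromycin 10 μM positive, DMSO 0.5% negative; run in parallel with 48 h PbLuc assay at 37 °C, 5% CO2; viability by CellTiter-Glo luminescence, normalized to controls.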

Cc1n[nH]c(C(=O)NCc2ccnc(OCC(F)(F)F)c2)c1Br
cytotoxicity at 10 µM: 5.67%

CCCn1nnc2c(sc3nc(N4CCOCC4)c4c(c32)CCC4)c1=O
cytotoxicity at 10 µM: 1.74%

CCOc1ccccc1C(=O)NCCC(O)c1ccoc1 (centres undefined)
cytotoxicity at 10 µM: -16.4%

Cc1cc(N2CCCC2)nc(CNS(=O)(=O)Cc2ccccc2)n1
cytotoxicity at 10 µM: 7.48%

CC(=O)N1CC2(CCN(C(=O)C3CC3)CC2)c2cc(C)ccc21
cytotoxicity at 10 µM: 9.94%

Cc1cnc(C(=O)N2C[C@H]3CN(Cc4nccs4)C[C@H]3C2)cn1
cytotoxicity at 10 µM: -147%

CNC(=O)c1sccc1N(C)S(=O)(=O)c1ccc(Cl)cc1
cytotoxicity at 10 µM: 14.7%

COc1ccc(-c2nc(C)cc(SCC(N)=O)n2)cc1
cytotoxicity at 10 µM: 5.64%

O=C(Cn1cc(-c2ccccc2)ncc1=O)Nc1ncc[nH]1
cytotoxicity at 10 µM: 5.89%

CCCc1cc(=O)n(CC(N)=O)c(-n2nc(C)cc2C)n1
cytotoxicity at 10 µM: 0.097%

Cn1cnnc1S(=O)(=O)C1CCN(S(=O)(=O)c2ccc(F)c(Cl)c2)CC1
cytotoxicity at 10 µM: -7.2%

CC(=O)Nc1ccc(-n2ccc3nc(N4CCCC4)ncc3c2=O)cc1
cytotoxicity at 10 µM: 2.24%

Cc1ccc(C(=O)Cc2c(Cl)nc3n(C)c(=O)n(C)c(=O)n23)cc1
cytotoxicity at 10 µM: -3.96%

CC(=O)Nc1ncc(S(=O)(=O)Nc2ccc3c(c2)OCCO3)s1
cytotoxicity at 10 µM: 2.93%

CC(C)C[C@H](N)COc1cccc(F)c1Oc1cccc(Cl)c1
cytotoxicity at 10 µM: 86.1%

CN(C)c1cc(C2CCCN(S(=O)(=O)c3cn[nH]c3)C2)ccn1 (centres undefined)
cytotoxicity at 10 µM: -0.24%

CN1CCC(c2cccc(Cc3ccccc3)n2)CC1
cytotoxicity at 10 µM: -9.24%

Cc1ccsc1CN1CCc2c(nc(N3CCCCC3C)[nH]c2=O)C1 (centres undefined)
cytotoxicity at 10 µM: -3.42%

Cn1cc(C(=O)N2CCCC(Cc3cccc4ncccc34)C2)cn1 (centres undefined)
cytotoxicity at 10 µM: 4.88%

CCc1cc(N2CCC(Nc3ccc(Cl)cn3)CC2)ncn1
cytotoxicity at 10 µM: 49.1%

CNC(=O)C(C)CN(C)C(=O)Nc1cc(F)cc(Br)c1 (centres undefined)
cytotoxicity at 10 µM: 4.25%

Cn1cc(Nc2cccc(C(=O)N(CC(N)=O)C3CCCC3)c2)cn1
cytotoxicity at 10 µM: -1.78%

O=C(CCNCc1cccc(O)c1)N1CCc2sccc2C1
cytotoxicity at 10 µM: 16%

CN(CCOc1cccc(S(C)(=O)=O)c1)c1ccccc1
cytotoxicity at 10 µM: 2.3%

Cc1cc(C)n(C2CN(c3nc(-c4ccncc4)nc4c3CCC4)C2)n1
cytotoxicity at 10 µM: -33.6%

NC(=O)c1ccnc(N2CCN(Cc3ccc(F)cc3Cl)CC2)c1
cytotoxicity at 10 µM: 40.8%

Cc1cc(N(C)CC2COc3ccccc3O2)nc(C)n1 (centres undefined)
cytotoxicity at 10 µM: 38.7%

CCSc1cccc(NCc2cccnc2)c1
cytotoxicity at 10 µM: 0.14%

CNC(=O)c1cccnc1NCc1ccc(Cn2ccnc2)cc1
cytotoxicity at 10 µM: 90.3%

CC(NC1(CNC(=O)CC2CCCC2)CCOCC1)c1ccccc1 (centres undefined)
cytotoxicity at 10 µM: -1.67%

Cc1ncc(CN2CCC(c3nc4cc(Cl)ccc4o3)CC2)s1
cytotoxicity at 10 µM: 51.7%

Cc1nc(C2CCCN(C(=O)c3cc(C)sc3C)C2)no1 (centres undefined)
cytotoxicity at 10 µM: 6.86%

Cc1ccccc1CN(C)C(=O)CN1CCCCC1Cn1cncn1 (centres undefined)
cytotoxicity at 10 µM: 8.44%

Cc1cc(N2CCC(N(C)C(=O)c3ccc(C#N)cc3)CC2)nc(C)n1
cytotoxicity at 10 µM: 26.7%

CCOC(C)c1noc(CN2CCN(c3ccncc3)CC2)n1 (centres undefined)
cytotoxicity at 10 µM: -10.6%

COCC1CN(c2ccc3c(Cl)ccnc3c2F)CCO1 (centres undefined)
cytotoxicity at 10 µM: 25%

COCCOc1ccccc1CNCC1COC2(CCCC2)O1 (centres undefined)
cytotoxicity at 10 µM: -143%

COCCOc1ccc(CNc2nc3ccccc3nc2N)cn1
cytotoxicity at 10 µM: 33.9%

CC(C)(C)c1ncc(CNc2ccccc2SCCC(N)=O)s1
cytotoxicity at 10 µM: 55.4%

CC(=O)N1CCC(C(=O)NCc2ncc(-c3ccccc3)o2)CC1
cytotoxicity at 10 µM: -63.8%

NC(=O)c1cccc(CCNCc2cnc(C3CCC3)s2)c1
cytotoxicity at 10 µM: 21.9%

CN(Cc1ccc(Cl)s1)C(=O)CN(C)C1CCCc2ccccc21 (centres undefined)
cytotoxicity at 10 µM: 21.4%

Cc1ccc(C)c(OCC(O)CN(C)CC(=O)Nc2cc(C)on2)c1 (centres undefined)
cytotoxicity at 10 µM: -14.4%

CC(C)(C)c1nc(NS(=O)(=O)c2ccccc2F)no1
cytotoxicity at 10 µM: -1.45%

CC(C)(C)c1nc(NS(=O)(=O)c2cccc(F)c2)no1
cytotoxicity at 10 µM: -10.8%

Cc1nc(C(=O)NC2CCN(CCOc3ccc(Br)cc3)CC2)cs1
cytotoxicity at 10 µM: 13%

CCSc1cncc(NCc2ccc(N3CCNC(=O)C3)cc2)n1
cytotoxicity at 10 µM: 15.7%

N#Cc1c(Cl)nsc1NCC1(c2ccccc2)CCC1
cytotoxicity at 10 µM: 26.7%

O=C(CN1CCCC(c2ccn[nH]2)C1)Nc1nc2c(s1)CCC2 (centres undefined)
cytotoxicity at 10 µM: -42.4%

COc1cc(N2CC[C@@H]3[C@@H](CC2)OCCN3CC2CC2)ncn1
cytotoxicity at 10 µM: -107%

COCC1CN(c2ncccn2)Cc2cnn(CC3CC3)c21 (centres undefined)
cytotoxicity at 10 µM: 6.68%

COCC(=O)N1CCC2(COCc3cnc(N4CCOCC4)nc32)C1 (centres undefined)
cytotoxicity at 10 µM: -65%

O=C(c1ccco1)N1CCO[C@@H]2CN(c3ccccc3)CC[C@@H]2C1
cytotoxicity at 10 µM: -67.7%

c1ccc(NCc2cnc3n2CCN(C2CCOC2)CC3)nc1 (centres undefined)
cytotoxicity at 10 µM: -70.5%

C[C@@H]1CN(c2nc(N)nc3c2CCC3)CC[C@@]1(O)C1CCC1
cytotoxicity at 10 µM: 36.9%

Cc1nc(CCNC(=O)c2cc(C(C)C)nn2C)sc1C
cytotoxicity at 10 µM: 22.4%

COc1cc(Oc2ccc(C#N)cn2)ccc1CN1CCCC1
cytotoxicity at 10 µM: 32.2%

COc1ccc(CN2CCC=C(C(C)NC(C)=O)C2)cc1 (centres undefined)
cytotoxicity at 10 µM: -5.5%

Cc1nc(N2CCC3(CCCN(C(C)C)C3=O)C2)c2sccc2n1 (centres undefined)
cytotoxicity at 10 µM: 18.6%

Fc1ccccc1CC1CCN(Cc2cscn2)CC1
cytotoxicity at 10 µM: -5.71%

C(=C\c1ccc(CN2CCCC2)cn1)/c1ccccc1
cytotoxicity at 10 µM: 9.81%

COc1ccccc1CCN1CCCC(CN(C)Cc2c[nH]c(C)n2)C1 (centres undefined)
cytotoxicity at 10 µM: 6.74%

COc1ccc(-c2noc(-c3ccc(N4CCC[C@H]4CO)nc3)n2)cc1
cytotoxicity at 10 µM: 11.1%

CN(C)c1ccc(-c2cc(C(=O)O)cc(S(=O)(=O)NC3CC3)c2)cc1
cytotoxicity at 10 µM: 16.5%

CN(C)C1CCN(Cc2cnc(S(C)(=O)=O)n2CC2CCCCC2)C1 (centres undefined)
cytotoxicity at 10 µM: 0.83%

COC(=O)CNC(=O)c1cn(Cc2ccccc2F)nn1
cytotoxicity at 10 µM: 4.98%

CCc1[nH]c2c(CNc3nc(C)cc(NC)n3)cc(C)cc2c1C
cytotoxicity at 10 µM: -22.4%

CN(Cc1cccnc1N)Cc1cccc2ncccc12
cytotoxicity at 10 µM: 53.8%

COc1ccc2c(c1)C(C(=O)N(C)CCc1cnn(C)c1)CC(=O)N2 (centres undefined)
cytotoxicity at 10 µM: -57.2%

CN1CC(c2ccccc2)CC2(CCN(C(=O)c3cccnn3)CC2)C1 (centres undefined)
cytotoxicity at 10 µM: -8.92%

CNc1nc(C(=O)N2CCN(c3ccc(Cl)c(Cl)c3)CC2)cs1
cytotoxicity at 10 µM: 13.9%

O=C1O[C@@H]2CN(c3ncccn3)C[C@@H]2N1CCCc1ccc(F)cc1
cytotoxicity at 10 µM: -0.74%

CC(C)N1CC(NC(=O)c2ccc(Cl)s2)CC1=O (centres undefined)
cytotoxicity at 10 µM: -8.51%

CC(C)N(CCNc1nc(C2CCCC2)nc2c1cnn2C)C(C)C
cytotoxicity at 10 µM: 5.29%

O=C(c1ncoc1C1CC1)N1CCCN(CCCc2ccccc2)CC1
cytotoxicity at 10 µM: -2.78%

CSc1nccc(N2CCC3(CCCN(CCc4ccccc4)C3)C2)n1 (centres undefined)
cytotoxicity at 10 µM: 16.2%

OCC1(CC2CCCCO2)CCN(c2cnc3ccccc3n2)CC1 (centres undefined)
cytotoxicity at 10 µM: 21.1%

COCCN(C)C[C@@H]1CN(C(=O)c2c(F)ccc(OC)c2F)C[C@@H]1CO
cytotoxicity at 10 µM: 0.45%

COCc1cc(N2CCc3onc(-c4cccc(OC)c4)c3C2)ncn1
cytotoxicity at 10 µM: 14.4%

CC(=O)Cn1c(C)cc(=O)c2cc(F)ccc21
cytotoxicity at 10 µM: -4.46%

Cc1cnccc1N1CCN(c2nccc(CCC(F)(F)F)n2)CC1
cytotoxicity at 10 µM: 4.91%

Oc1ccc(N2CCC(Cc3ccccc3)CC2)nn1
cytotoxicity at 10 µM: 45.4%

CCC(Nc1nccc(C2CCCC2)n1)c1ccncc1 (centres undefined)
cytotoxicity at 10 µM: -63.8%

CCn1cc(NC(=O)c2cccc(CN3C[C@@H](C)O[C@@H](C)C3)c2)nn1
cytotoxicity at 10 µM: 1.31%

COc1cccc(-c2noc(C3CCN(Cc4cn(C)nc4C)C3)n2)c1 (centres undefined)
cytotoxicity at 10 µM: 11.4%

O=C1NCCN1C1CCN(Cc2nc(-c3ccsc3)no2)CC1
cytotoxicity at 10 µM: 44.8%

CCNC(=O)N(C)C1CCN(Cc2ncc(C)c(OC)c2C)CC1
cytotoxicity at 10 µM: -0.514%

CCOc1ccc(OCCN2CCC(N3CCNC3=O)CC2)cc1
cytotoxicity at 10 µM: 41.3%

COc1cc(CNCc2ccnc(N3CCCCC3)c2)cc(OC)c1
cytotoxicity at 10 µM: 28.9%

Cc1cccc(-c2nc(CN3CCCC3Cn3cc(C)cn3)no2)c1 (centres undefined)
cytotoxicity at 10 µM: -1.82%

CN(Cc1ncc(C(C)(C)C)o1)CC1CCCN1c1cccnn1 (centres undefined)
cytotoxicity at 10 µM: -5.52%

c1ccc(OCCCN2CCN(c3ccc4nncn4n3)CC2)cc1
cytotoxicity at 10 µM: -0.421%

N#Cc1ccc(N2CCN(C(=O)c3cc(C4CC4)[nH]n3)CC2)c(F)c1
cytotoxicity at 10 µM: 1.94%

Cn1cc(NS(=O)(=O)c2ccc(OC(F)(F)F)cc2)ccc1=O
cytotoxicity at 10 µM: 33.4%

CC(C)N(CC(N)=O)Cc1csc(COc2ccc(F)cc2)n1
cytotoxicity at 10 µM: 33.9%

Cc1nc(C)n(CC2CCCN(c3ncnc4ccsc34)C2)n1 (centres undefined)
cytotoxicity at 10 µM: 42.4%

Cc1ccc(CN(CCCn2ccnc2)Cc2cccs2)s1
cytotoxicity at 10 µM: -17.6%

O=C(N1CCOCC1)[C@@]12CCO[C@@H]1CCN(Cc1ccncc1)C2
cytotoxicity at 10 µM: -1.2%

CCN1C[C@H]2[C@@H](C1)N(c1ncc(F)cn1)CC[C@H]2OC
cytotoxicity at 10 µM: 3.5%

FC1(F)CCN(Cc2ccccn2)CC12CCN(c1cccnc1)C2 (centres undefined)
cytotoxicity at 10 µM: 25.5%

CCN1C[C@@H]2[C@@H](OC)CCN(C(=O)c3cc(C)nn3CC)[C@@H]2C1
cytotoxicity at 10 µM: -118%

CNC(=O)c1cc2c(nc1NCC(C)C)CCN(c1ncccn1)CC2
cytotoxicity at 10 µM: -157%

c1cc(CO[C@H]2CC[C@H]3[C@H]2OCCN3Cc2nccs2)ccn1
cytotoxicity at 10 µM: -109%

Cn1cc(CN2C[C@@H]3OCCN(c4ncccn4)[C@@H]3C2)cn1
cytotoxicity at 10 µM: -75.1%

O=C(c1ccc(F)cc1)N1CCN2C[C@H](OCc3cccnc3)C[C@H]2C1
cytotoxicity at 10 µM: -85.1%

CN(Cc1ccco1)[C@@H]1CN(Cc2ccc(F)cc2)[C@@H]2CCCO[C@H]12
cytotoxicity at 10 µM: -70.6%

O=C(N1CCCC1)N1CCC2(CC1)CN(c1cccnc1)C(=O)CO2
cytotoxicity at 10 µM: -99.6%

O=C(c1ccco1)N1CCO[C@@H]2CN(CC3CC3)CC[C@@H]2C1
cytotoxicity at 10 µM: -67.9%

C/N=C1\c2cc3cc(OC)ccc3n2CCN1Cc1ccccc1
cytotoxicity at 10 µM: 80.4%
